Only some compounds are listed: those with a hit (about 3.3% of all), similar ones and a draw of the others.
E-sel inducer: E-selectin induction in HUVECs, primary screen, imaging, HUVEC, immunofluorescence imaging, single point; normalized: neutral wells 0, TNF-alpha wells 100; activation, % at 7.58 µM; actives 0.37% (n = 260,000);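 active means mean E-selectin-positive cell signal at least 10% of the positive control, reached in at least 60% of replicates, without over 20% cell loss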
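Assay system: HUVEC primary endothelial cells. Input: 3,000 HUVEC seeded per well. Doses: one compound dose added by pin transfer. Read-out basis: % PE-positive cells. Benchmarks: TNF-alpha high, DMSO low. Detection: immunofluorescence imaging. Buffer or medium: EGM-2, gelatin.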
Statin myotox sup: suppressors of statin myotoxicity in C2C12 myotubes, primary screen, cell-based, single point, plate reader. rescue of ATP level, % at 7.49 µM. C2C12 myotubes + simvastatin, ATP luminescence, 48 h; scaled: DMSO 0, geranylgeraniol control 100. AID 602340, 2012. actives 0.78% (n = 330,000);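 active means mean ATP rescue above about 67%, or every replicate alone reaching that limit, limit read from the data, passing the limit was not always enough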;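 further: myotubes were challenged with 10 µM simvastatin during compound exposure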
DENV2 CPE rescue: inhibitors of DENV2 cytopathic effect, primary screen, cell-based, plate reader, single concentration; DENV2-infected cells, cytopathic effect rescue; CPE inhibition, % at 9.99 µM; actives 1.7% (n = 350,000); AID 651640, 2012; in the data active means CPE inhibition above about 20%, passing the limit was not always enough; tested in BHK-21 cells;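 further: 0% = median of neutral control wells and 100% = median of positive control wells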
XiGFP reactiv: activators of inactive X chromosome reactivation, primary screen, imaging, XiGFP fibroblasts, GFP high-content imaging, set 2; actives 0.055% (n = 360,000); activation, % at 7.58 µM; XiGFP mouse fibroblasts, % GFP-positive cells imaging, 3 d; cells co-treated with 5-aza-dC sensitizer; scaled so ellipticine positive control = 100%;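 active means mean normalized replicate activation at least 10% and every replicate at or above 10%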;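 further: 0% = median of on-plate neutral control wells and 100% = ellipticine 6 µM median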
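System: 68-5-11 XiGFP fibroblast line | Buffer or medium: DMEM containing 5-aza-dC | Compound: Single point | Times: Compounds 3 days, fix/stain 15 min at room temperature | Benchmarks: Positive control ellipticine, 6 µM final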
PglD DTNB: C. jejuni PglD acetyltransferase inhibitors, primary screen, biochemical, DTNB colorimetric, single point; UDP-N-acetylbacillosamine N-acetyltransferase PglD (Campylobacter jejuni); purified PglD enzyme, DTNB colorimetric CoA detection; inhibition, % at 12.5 µM; actives 0.098% (n = 360,000); AID 602405, 2012; in the data active means inhibition above about 16%, passing the limit was not always enough
FGF22 binding: binders of human FGF22 protein, primary screen, FGF22 synaptogenesis inhibitor project, biophysical, thermal shift, single point. Fibroblast growth factor 22 (Homo sapiens), Q9HCT0. recombinant FGF22 thermal shift, SYPRO orange fluorescence; percent of sucrose octasulfate shift, DMSO zero. activity (Tm shift, normalised), % at 9.99 µM. actives 1.5% (n = 340,000);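 active means mean Tm shift, scaled 0 neutral to 100 positive control, at about 1.3% or above, every replicate too, limit read from the data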
Target sequence (Q9HCT0 whole entry, looked up): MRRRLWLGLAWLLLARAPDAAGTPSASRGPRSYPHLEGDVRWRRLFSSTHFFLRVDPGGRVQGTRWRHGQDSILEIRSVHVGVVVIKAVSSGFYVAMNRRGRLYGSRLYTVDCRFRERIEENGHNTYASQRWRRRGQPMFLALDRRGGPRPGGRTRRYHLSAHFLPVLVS
* = called active by the depositor; ? = inconclusive; nt = not tested or not shown.

SMILES | E-sel inducer | Statin myotox sup | DENV2 CPE rescue | XiGFP reactiv | PglD DTNB | FGF22 binding
COc1cccc(CNC(=O)C2CCCN(S(=O)(=O)c3c(C)n[nH]c3C)C2)c1 (configuration not stated) | nt | 74.7* | nt | nt | -1.0 | nt
COc1ccc(CN(C)C[C@@H]2Oc3ccc(NC(=O)Cc4cn(C)c5ccccc45)cc3C(=O)N([C@@H](C)CO)C[C@@H]2C)cc1 | -0.4 | 13.7 | 17.6 | 0.3 | -0.6 | -0.1
CO[C@H]1CN(C)C(=O)c2cc(NS(=O)(=O)c3ccc(Cl)cc3)ccc2OC[C@H](C)NC[C@@H]1C | 0.0 | -12.2 | -3.2 | 0.0 | 1.3 | -0.1
C[C@@H]1CN([C@@H](C)CO)C(=O)c2cc(NC(=O)Cc3cn(C)c4ccccc34)ccc2O[C@H]1CN(C)Cc1ccc2c(c1)OCO2 | 38.9* | -12.4 | 7.8 | 0.3 | 5.8 | 0.1
CC(C)NC(=O)N(C)C[C@H]1Oc2ccc(NC(=O)CCC(F)(F)F)cc2C(=O)N([C@@H](C)CO)C[C@@H]1C | -5.7 | -4.8 | 23.2* | -1.4 | -0.1 | -0.3
C[C@H](CO)N1C[C@H](C)[C@@H](CN(C)Cc2ccc3c(c2)OCO3)Oc2ccc(NC(=O)CCC(F)(F)F)cc2C1=O | -0.1 | -7.1 | 1.8 | -1.1 | -1.4 | 0.5
COc1cccc(CNC(=O)C[C@H]2CC[C@H](NC(=O)C3CCOCC3)[C@H](CO)O2)c1 | 0.0 | -0.8 | 2.2 | -0.3 | 1.2 | -0.1
O=C(N/N=C/c1cc(Br)c(Br)s1)c1ccncc1 | 0.0 | -10.1 | ? | 0.2 | -1.4 | 43.6*
COc1ccc2nc(C)cc(N3CCC(C(N)=O)CC3)c2c1 | 0.0 | -4.9 | -0.9 | 0.0 | 1.7 | 43.3*
CO[C@H]1CN(C)C(=O)c2ccc(NC(C)=O)cc2OC[C@H](C)N(CC2CC2)C[C@H]1C | 0.0 | -3.4 | 13.2 | 0.2 | 0.2 | -0.1
C[C@@H]1CN([C@@H](C)CO)C(=O)c2cccc(NC(=O)Nc3ccccc3)c2O[C@H]1CN(C)S(=O)(=O)c1ccccc1 | ? | -0.1 | 39.5* | 0.0 | -0.8 | 0.0
CCN(C[C@H]1N[C@@](CC)(C(=O)OC)[C@H]2C(=O)N(C)C(=O)[C@@H]12)S(=O)(=O)c1ccc(-c2ccccc2)cc1 | nt | -8.3 | -5.2 | -0.1 | 1.2 | 0.3
N#Cc1ccsc1NC(=O)CN1CCN(Cc2ccccc2)CC1 | nt | nt | -4.5 | 0.0 | nt | 43.2*
COc1cccc(S(=O)(=O)N2CCC3(CC2)CN[C@@H](CO)c2c3c3ccc(OC)cc3n2C)c1 | -0.4 | nt | 2.5 | 0.1 | nt | 0.1
Cc1cc(C(=O)Nc2cccc3c2O[C@H](CN(C)S(=O)(=O)c2ccc(F)cc2)[C@H](C)CN([C@@H](C)CO)C3=O)n(C)n1 | -13.5 | nt | nt | 0.0 | 0.6 | 0.0
C[C@H](CO)N1C[C@H](C)[C@H](CN(C)Cc2ccc3c(c2)OCO3)Oc2ccc(NC(=O)CCCCCC(=O)Nc3ccccc3N)cc2C1=O | nt | nt | -3.9 | 0.0 | nt | -0.2
O=c1cc(CSc2ccc(Cl)cc2)nc(-c2ccncc2)[nH]1 | nt | nt | -2.4 | 0.5 | nt | 43.3*
COc1ccc(S(=O)(=O)N(C)C[C@H]2Oc3ccc(NS(=O)(=O)c4cccs4)cc3CC(=O)N([C@@H](C)CO)C[C@@H]2C)cc1 | -0.3 | -12.5 | 26.3* | 0.2 | 1.9 | -0.2
CC(C)(C)Nc1nc(C(N)=O)nc(N2CCOCC2)n1 | nt | -3.0 | nt | nt | -1.1 | nt
Cc1ccc(SCC(=O)Nc2nccs2)cc1 | -0.1 | nt | 11.9 | 0.2 | 1.4 | 43.4*
CCN(CCCNC(=O)C1CCCN(S(=O)(=O)CC)C1)c1cccc(C)c1 (configuration not stated) | nt | -5.4 | nt | nt | 1.6 | nt
Cc1ccc(NC(=O)CSc2n[nH]c(N)n2)cc1S(=O)(=O)N1CCOCC1 | -0.1 | -6.7 | -5.0 | 0.1 | -5.2 | 43.9*
O=C(c1ccncc1)N1CCCC(N2CCN(c3cccc(C(F)(F)F)c3)CC2)C1 (configuration not stated) | -0.9 | 5.2 | 20.9* | 0.3 | 3.2 | -0.2
O=C(Nc1cccc(S(=O)(=O)Nc2ccccc2F)c1)c1ccc2ccccc2n1 | 1.9 | nt | 1.9 | 0.5 | nt | -0.1
COc1ccccc1N(C(=O)c1snc(C(N)=O)c1N)C(C(=O)NCc1ccccc1)c1ccc(C)o1 (configuration not stated) | 32.9* | -16.8 | 14.9 | 0.5 | 1.7 | 0.0
SMILES | E-sel inducer | Statin myotox sup | DENV2 CPE rescue | XiGFP reactiv | PglD DTNB | FGF22 binding
O=c1cc(-c2ccc(O)cc2)oc2c(-c3c(O)cc(O)c4c(=O)cc(-c5ccc(O)cc5)oc34)c(O)cc(O)c12 | nt | 17.1 | -11.4 | nt | -1.2 | 0.1
COc1cc(CCCN2C(=S)NC[C@@H]2c2ccccc2)cc(OC)c1OC | 0.2 | -1.2 | 25.1* | 0.2 | 6.7 | -0.5
COc1ccccc1NC(=O)N1CCCCN2[C@H](CO)[C@H](c3ccc(-c4ccccc4)cc3)[C@H]2C1 | nt | nt | 11.0 | nt | 2.1 | 0.2
C[C@@H]1CN([C@H](C)CO)C(=O)c2cccc(NC(=O)c3ccc(-c4nccs4)cc3)c2O[C@@H]1CN(C)C(=O)Nc1cccc2ccccc12 | nt | 79.9* | 4.3 | -0.9 | 0.0 | -0.1
Cc1ccc(S(=O)(=O)N(C)C[C@@H]2Oc3ncc(/C=C/c4ccccc4)cc3C(=O)N([C@H](C)CO)C[C@@H]2C)cc1 | 0.1 | 35.9 | 23.5* | 0.7 | 0.3 | -0.4
CCN(C[C@H]1N[C@@](CC)(C(=O)OC)[C@H]2C(=O)N(C)C(=O)[C@@H]12)S(=O)(=O)c1ccc(OC)cc1 | nt | 3.9 | 25.9* | 0.2 | -1.1 | -0.1
CO[C@@H]1CN(C)C(=O)c2ccc(NC(=O)Cc3ccccc3)cc2OC[C@H](C)N(CC2CC2)C[C@@H]1C | -0.4 | -3.1 | 3.7 | -0.1 | 2.2 | 0.7
COCC(=O)N1CC2(C1)[C@H](c1ccccc1)[C@H](CO)N2C(=O)c1cccnc1 | 0.1 | nt | -4.0 | 0.0 | nt | 0.0
CN(NS(=O)(=O)c1ccc(Cl)cc1)c1nc(C(F)(F)F)nc2ccccc12 | nt | nt | 0.1 | 0.0 | nt | 44.1*
Cc1ccc(S(=O)(=O)Nc2cccc3c2O[C@H](CN(C)Cc2ccc(C(=O)Nc4ccccc4N)cc2)[C@@H](C)CN([C@@H](C)CO)C3=O)cc1 | 0.0 | nt | 4.3 | 0.5 | nt | 1.4*
O=C(CSC(=S)N1CCOCC1)Nc1ncc2c(n1)CC(c1ccco1)CC2=O (configuration not stated) | nt | nt | 30.0* | 0.0 | nt | 0.0
CCC(=O)Nc1cc(C(=O)O)ccc1Sc1ccc(C)cc1 | nt | nt | -3.3 | 0.0 | nt | 0.1
C[C@@H]1CN([C@H](C)CO)C(=O)c2cc(/C=C/c3ccccc3)cnc2O[C@@H]1CN(C)S(=O)(=O)c1cn(C)cn1 | 0.0 | 13.9 | -10.2 | -0.6 | -3.9 | 0.0
Cc1ccc(S(=O)(=O)N2CCN(C(=O)COC(=O)c3cc(C)oc3C)CC2)cc1 | nt | 98.1* | nt | nt | -1.7 | nt
CC(=O)N1CCCCN2[C@@H](CO)[C@H](c3ccc(C#Cc4ccccc4F)cc3)[C@@H]2C1 | 0.6 | nt | 22.9* | 0.2 | -2.1 | -0.3
C/C=C(/C)C(=O)O[C@@H]1c2c(ccc3ccc(=O)oc23)OC(C)(C)[C@@H]1OC(=O)/C(C)=C\C | -0.2 | -38.6 | 25.9* | 0.0 | -0.4 | 0.0

Compound activity (PubChem)
